Rows were chosen to be rich in hits. Some 2.7% of all compounds tested hit in one or more screens of this group.
VIM-2 inhibitor – inhibitors of Pseudomonas aeruginosa VIM-2 metallo-beta-lactamase; purified VIM-2, nitrocefin hydrolysis, epi-absorbance fluorescence; 0.89% of 290,000 active; inhibition, % at 5.6 µM;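 active means inhibition above the mean of all tested compounds plus 3 SD, cutoff set per screening run, cut at about 7.5% in these data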;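 further: red hydrolysis product quenches plate fluorescence so inhibitors raise well fluorescence; 0% = enzyme with DMSO and 100% = DMSO without enzyme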
CTSL1 counter-1 – counter-screen for PFM18AAP inhibitors: inhibitors of F. hepatica cathepsin L1. recombinant F. hepatica cathepsin L1, Z-Leu-Arg-MCA fluorescence. inhibition, % at 5.96 µM. 0.49% of 300,000 active. AID 1906;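 active means inhibition above the mean of all tested compounds plus 3 SD, set per screening campaign, cut at about 17% in these data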;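 further: 0% = plate median of test compound wells and 100% = 1 µM Z-Phe-Ala-diazomethylketone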
PfM18AAP inh-1 – PfM18AAP enzyme inhibition. recombinant PfM18AAP, H-Glu-NHMec fluorogenic cleavage. inhibition, % at 7.35 µM. 1.2% of 290,000 active. AID 1822;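 active means inhibition above the campaign mean inhibition over all tested compounds plus 3 SD, cut at about 28% in these data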;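 further: 0% = plate median of test compound wells and 100% = 2 mM ZnCl2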
IMP-1 inhibitor – inhibitors of Pseudomonas aeruginosa IMP-1 metallo-beta-lactamase; inhibition, % at 5.6 µM; purified IMP-1, nitrocefin hydrolysis, epi-absorbance fluorescence; 0.45% of 290,000 active; AID 1556;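 active means inhibition above the mean plus 3 SD of all compounds in the same screening run, cut at about 4.5% in these data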;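 further: 0% = IMP-1 with DMSO and 100% = DMSO wells lacking enzyme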
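System: Purified IMP-1 | Read-out basis: Percent enzyme inhibition | Controls: IMP-1 with DMSO as 0%, enzyme-free DMSO as 100% | Replicates: One well per compound | Doses: 5.6 µM nominal single concentration | Detection: Epi-absorbance fluorescence, 480 nm excitation, 530 nm emission | Incubation: 25 °C, 15 min preincubation, 25 min reaction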
PfM18AAP inh-2 – confirmation of Plasmodium falciparum M18 aspartyl aminopeptidase inhibitors; shares compounds with PfM18AAP inh-1; recombinant PfM18AAP, H-Glu-NHMec fluorogenic cleavage; inhibition, % at 7.35 µM; 28% of 2,400 active; AID 2170;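 active means mean inhibition over replicate wells above the hit cutoff set for the earlier primary screen, cut at about 29% in these data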;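 further: 0% = median of test compound wells and 100% = 2 mM ZnCl2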
CTSL1 counter-2 – Cathepsin L (human) inhibition, confirmation; shares compounds with PfM18AAP inh-1; purified cathepsin L1, Z-Leu-Arg-MCA fluorescence; inhibition, % at 5.96 µM; 2,400 tested, under 10 active; AID 2178;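 active means average inhibition across replicates above the hit cutoff set in the earlier primary screen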;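 further: 0% = median of test compound wells and 100% = Z-Phe-Ala-diazomethylketone 1 µM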
Target sequence (P07711 whole entry, looked up): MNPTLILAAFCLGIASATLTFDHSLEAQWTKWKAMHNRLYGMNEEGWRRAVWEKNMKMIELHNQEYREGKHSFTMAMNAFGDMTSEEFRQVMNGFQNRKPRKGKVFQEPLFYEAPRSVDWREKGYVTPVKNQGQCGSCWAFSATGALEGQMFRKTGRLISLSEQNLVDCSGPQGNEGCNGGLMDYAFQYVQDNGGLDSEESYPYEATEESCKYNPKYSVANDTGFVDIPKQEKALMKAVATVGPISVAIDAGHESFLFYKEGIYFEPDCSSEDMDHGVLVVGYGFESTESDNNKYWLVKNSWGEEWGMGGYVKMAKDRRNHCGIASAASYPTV
An asterisk follows results filed as active; x = not tested or not shown.

SMILES	VIM-2 inhibitor	CTSL1 counter-1	PfM18AAP inh-1	IMP-1 inhibitor	PfM18AAP inh-2	CTSL1 counter-2
O=C(Nn1cnnc1)c1cc2c(s1)CCCCC2	0	-2	53*	-1	55*	5
O=c1c(O)c(-c2ccc(O)c(O)c2)oc2cc(O)cc(O)c12	1	0	76*	0	65*	-5
Cc1nc(NN)c2c3c(sc2n1)COC(C)(C)C3	-5	1	58*	-3	16	-7
CSc1cccc(NC(=O)CNC(=O)c2ccc3c(c2)OCO3)c1	x	-2	x	x	x	x
C/C(=N/NC(=O)c1cc(O)c(O)c(O)c1)c1ccc([N+](=O)[O-])cc1	-2	x	50*	-2	12	2
Nc1nn2c(C(F)(F)F)cc(=O)[nH]c2c1N=Nc1cccc(F)c1	-4	6	-5	-5	x	x
CSc1nc(C)cc(Oc2ccc(=O)n(C)n2)n1	2	5	1	-1	x	x
C/C(=N\Nc1ccc(Cl)c(C(=O)O)c1)c1ccccn1	-2	4	19	-2	x	x
CC(=O)NS(=O)(=O)c1ccc2sc(C)nc2c1	-4	2	22	-2	-32	0
COc1cccc(C(c2c(N)[nH]c(=S)[nH]c2=O)c2c(N)[nH]c(=S)[nH]c2=O)c1	2	3	33*	0	-2	7
Cc1ccc(C)c(OCC(=O)Nc2ccc(N3CCOCC3)cc2)c1	4	5	15	-3	x	x
C=CCN=c1scc(C)n1/N=C/c1ccc(O)c(O)c1	1	1	57*	-3	40*	9
O=C(NNC(=O)c1cc([N+](=O)[O-])ccc1Cl)c1cccnc1	-3	x	-9	-3	x	x
Cn1nc(C(=O)NCCc2ccc(S(N)(=O)=O)cc2)c2ccccc2c1=O	-3	-2	0	-3	x	x
Cc1sc2ncnc(N3CCCCC3)c2c1C	0	0	12	-4	x	x
COc1ccc(/C=N/Nc2nnc(-c3ncc[nH]3)c3ccccc23)cc1	0	3	12	-1	x	x
CC1(C)CC(=O)C=C(NNC(=O)c2ccccc2O)C1	-3	-6	9	-2	x	x
CNC(=S)NNc1ccccc1[N+](=O)[O-]	2	-2	57*	-1	61*	1
Cc1cccc(Nc2nc(C)nc3c2oc2ccccc23)c1	5	5	-2	-1	x	x
CC(C)/C=C(/C(=O)c1ccc(Cl)cc1Cl)n1cncn1	-2	-12	49*	-3	5	1
COCCNC(=O)c1cc2c(-c3ccccc3F)nn(C)c2s1	0	-1	-4	0	x	x
CN1CCN(S(=O)(=O)c2cccc(C(=O)Nc3ccc(Br)cc3Br)c2)CC1	-1	-4	2	-2	x	x
O=C(NNc1ccc([N+](=O)[O-])cc1)c1ccccc1Cl	-1	4	50*	-3	21	0
Cc1nc2ccccc2n1Cc1n[nH]c(=S)n1-c1ccc(Cl)cc1	-5	0	39*	-5	-3	0
COc1cccc(/C=N/N2C(=O)CSC2=S)c1O	-3	1	32*	1	26	0
SMILES	VIM-2 inhibitor	CTSL1 counter-1	PfM18AAP inh-1	IMP-1 inhibitor	PfM18AAP inh-2	CTSL1 counter-2
Cn1cnnc1SCC(=O)Nc1sc2c(c1C(N)=O)CCC2	1	-1	4	1	x	x
COc1ccc(-c2cn(-c3ccc(C)c(C)c3)c(=S)[nH]2)cc1OC	-4	3	32*	-2	6	-2
S=C(Nc1ccc(Cl)cc1Cl)Nn1cnnc1	-1	-1	79*	-1	77*	0
Cc1ccc(C(=S)N2CCN(Cc3ccccc3)CC2)cc1	0	3	52*	-1	-6	6
CCN(CC)S(=O)(=O)c1cc([N+](=O)[O-])ccc1NNC(=O)Nc1ccc(Cl)c(Cl)c1	-5	0	50*	-5	13	5
COc1cccc(-c2cc(C(=O)Nn3cnnc3)c3ccccc3n2)c1	-2	1	64*	-1	62*	-1
CCN1CCN(C(=S)c2ccc(Cl)c(Cl)c2)CC1	-2	-2	45*	-3	6	0
CCOc1ccc(NC(=S)NC(C)c2cccs2)cc1 (configuration not stated)	-3	-4	8	-4	x	x
O=C(NN1C(=O)C2C3C=CC(C3)C2C1=O)c1ccncc1 (configuration not stated)	-1	4	-4	0	x	x
O=C(O)C(O)Cc1c[nH]c2ccccc12 (configuration not stated)	-2	-3	-3	-4	x	x
Cc1c(NC(=S)N/N=C\c2ccccc2O)c(=O)n(-c2ccccc2)n1C	7.8*	0	36*	-4	-2	3
COc1cc(N=Nc2ccccc2C(=O)O)ccc1O	-2	4	24	-3	x	x
O=C(Nn1cnnc1)c1ccccc1-c1ccccc1	-6	1	56*	-1	64*	-6
O=C1NC(=O)C(c2ccccc2[N+](=O)[O-])=C1Nc1ccc(O)c(Cl)c1	5	1	40*	-2	-81	-4
Cc1cc(C)c(NC(=S)N(CCN(C)C)Cc2cccs2)c(C)c1	-2	1	1	-3	x	x
CCOc1cc(/C=C2\CN(C)C/C(=C\c3ccc(O)c(OCC)c3)C2=O)ccc1O	-2	1	44*	-5	10	7
O=C(CN1CCCC1)Nc1c(Cl)cccc1Cl	-1	-1	-10	-3	x	x
CC(C)C1Oc2ccccc2N(CC(=O)NC2CCCCC2)C1=O (configuration not stated)	-1	1	1	-2	x	x
Cc1cc(C(=O)N/N=C\c2cc(C(C)(C)C)ccc2O)n[nH]1	-6	2	9	-3	x	x
COC(=O)c1ccccc1NC(=O)CSc1[nH]c(=O)cc(C)c1C#N	-6	-2	-4	-3	x	x
O=C(N[C@@H](Cc1ccccc1)C(=O)OCc1ccccc1)c1nc[nH]c1C(=O)N1CCc2ccccc2C1	x	1	x	x	x	x
COc1ccc(C2CC(=O)N3CN(c4ccc(C)c(Cl)c4)CSC3=C2C#N)cc1OC (configuration not stated)	-3	-3	35*	-1	-4	-2
Cc1ccccc1NC(=O)c1sc2nc(N3CCOCC3)c3c(c2c1N)CCCC3	1	1	41*	-2	26	3
Cc1ccc(C2=NN(C(=O)CCCC(=O)O)C(c3ccco3)C2)cc1 (configuration not stated)	2	2	-10	-1	x	x
COCC(C)NC(=O)NC(=O)c1ccc(Cl)cc1 (configuration not stated)	-1	1	-4	-7	x	x
C=CCN(CC=C)C(=O)COC(=O)c1ccc(Sc2ncn[nH]2)c([N+](=O)[O-])c1	0	-21	84*	0	80*	-1
Cc1ccc2cc(CN(Cc3ccc4c(c3)OCO4)Cc3nnnn3Cc3ccco3)c(=O)[nH]c2c1C	1	-3	15	-3	x	x

High-throughput results (PubChem)
